Assay results as given in ChEMBL document CHEMBL3046718, “Synthesis and herbicidal activity of 5-(4-hydroxybenzyl)-2-thioxoimidazolidin-4-one esters” (2011).

Assays:
Assay type in all cases: functional
[1] = tested on: Triticum aestivum; experiment: Herbicidal activity against Triticum aestivum (wheat) assessed as inhibition of height growth at 200 ug/ml relative to control; conditions: read-out: GI
Summary of the method: (§1)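 Seedlings were grown in an illumination incubator from ten Zea mays seeds or five Triticum aestivum seeds per plate, on filter paper wetted with 2 mL of test solution at 200 mg/L. Distilled water served as blank and metazachlor as positive control. Inhibitory ratio (0–100%) was scored against distilled water.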

[2] = tested on: Zea mays; experiment: Herbicidal activity against Zea mays (maize) assessed as inhibition of height growth at 200 ug/ml relative to control; conditions: read-out: GI; summary of the method: as §1
[3] = tested on: Arabidopsis thaliana; experiment: Herbicidal activity against Arabidopsis thaliana assessed as inhibition of seed germination at 200 ug/ml relative to control
Summary of the method: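 Five sterilized Arabidopsis thaliana […] per well in 24-well sterile plates, each with 100 μL of test solution at 200 mg/L, grown in an illumination incubator. Distilled water served as blank and metazachlor as positive control. Inhibitory ratio (0–100%) was scored against distilled water.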

[4] = tested on: Zea mays; experiment: Herbicidal activity against Zea mays (maize) assessed as inhibition of root growth at 200 ug/ml relative to control; conditions: read-out: GI; summary of the method: as §1
[5] = tested on: Triticum aestivum; experiment: Herbicidal activity against Triticum aestivum (wheat) assessed as inhibition of root growth at 200 ug/ml relative to control; conditions: read-out: GI; summary of the method: as §1
[6] = tested on: Echinochloa crus-galli; experiment: Herbicidal activity against Echinochloa crus-galli (barnyard grass) at 1000 g/ha treated as post-emergence under greenhouse condition
[7] = tested on: Stellaria media; experiment: Herbicidal activity against Stellaria media at 1000 g/ha treated as pre-emergence under greenhouse condition
[8] = tested on: Echinochloa crus-galli; experiment: Herbicidal activity against Echinochloa crus-galli (barnyard grass) at 1000 g/ha treated as pre-emergence under greenhouse condition
[9] = tested on: Setaria viridis; experiment: Herbicidal activity against Setaria viridis (green foxtail) at 1000 g/ha treated as pre-emergence under greenhouse condition
[10] = tested on: Stellaria media; experiment: Herbicidal activity against Stellaria media at 1000 g/ha treated as post-emergence under greenhouse condition
[11] = tested on: Setaria viridis; experiment: Herbicidal activity against Setaria viridis (green foxtail) at 1000 g/ha treated as post-emergence under greenhouse condition

Row | Compound | inhibition of growth at 200 µg/mL [1] [%] | inhibition of growth at 200 µg/mL [2] [%] | inhibition at 200 µg/mL [3] [%] | inhibition of growth at 200 µg/mL [4] [%] | inhibition of growth at 200 µg/mL [5] [%] | inhibition at 1000 g/ha [6] [%] | inhibition at 1000 g/ha [7] [%] | inhibition at 1000 g/ha [8] [%] | inhibition at 1000 g/ha [9] [%] | inhibition at 1000 g/ha [10] [%] | inhibition at 1000 g/ha [11] [%]
1 | O=C(Oc1ccc(CC2NC(=S)NC2=O)cc1)c1ccccc1Cl (configuration not stated) | 24.7 | 53.4 | 30 | 5.9 | 53.4 |  |  |  |  |  | 
2 | O=C(Oc1ccc(CC2NC(=S)NC2=O)cc1)c1cccc(Cl)c1 (configuration not stated) | 8.8 | 41.7 | 70 | 22.1 | 47.5 |  |  |  |  |  | 
3 | O=C(Oc1ccc(CC2NC(=S)NC2=O)cc1)c1ccccc1 (configuration not stated) | -11.1 | 26.6 | 10 | 44.5 | 16.2 |  |  |  |  |  | 
4 | COc1ccccc1C(=O)Oc1ccc(CC2NC(=S)NC2=O)cc1 (configuration not stated) | 81.3 | -26.2 | 50 | -29 | 79.1 |  |  |  |  |  | 
5 | Cc1cccc(C(=O)Oc2ccc(CC3NC(=S)NC3=O)cc2)c1 (configuration not stated) | -14.8 | 62.8 | 50 | 61.3 | 12.7 |  |  |  |  |  | 
6 | O=C(Cc1cc(C(F)(F)F)cc(C(F)(F)F)c1)Oc1ccc(CC2NC(=S)NC2=O)cc1 (configuration not stated) | 65.5 | 45.5 | 5 | 71.5 | 32.7 |  |  |  |  |  | 
7 | O=C(Oc1ccc(CC2NC(=S)NC2=O)cc1)c1ccc(-c2ccccc2)cc1 (configuration not stated) | 20.9 | 42.4 | 5 | 48.7 | 3.2 |  |  |  |  |  | 
8 | O=C(Cc1ccccc1)Oc1ccc(CC2NC(=S)NC2=O)cc1 (configuration not stated) | 34.9 | 53.9 | 20 | 58.1 | 42.1 |  |  |  |  |  | 
9 | O=C(Oc1ccc(CC2NC(=S)NC2=O)cc1)c1ccc(Cl)cc1 (configuration not stated) | -12.9 | 23.5 | 40 | 8.6 | -13.6 |  |  |  |  |  | 
10 | O=C(Oc1ccc(CC2NC(=S)NC2=O)cc1)c1ccc(F)cc1 (configuration not stated) | -22.9 | 32.8 | 20 | 66.3 | -8.5 |  |  |  |  |  | 
11 | O=C(Oc1ccc(CC2NC(=S)NC2=O)cc1)c1ccco1 (configuration not stated) | 27.5 | 72.8 | 40 | 60.7 | 30.3 |  |  |  |  |  | 
12 | O=C(Oc1ccc(CC2NC(=S)NC2=O)cc1)c1ccc([N+](=O)[O-])cc1 (configuration not stated) | -24.6 | 100 | 40 | 100 | -25.8 | 0 | 60 | 50 | 50 | 0 | 0
13 | O=C(Oc1ccc(CC2NC(=S)NC2=O)cc1)c1ccc(Cl)c(Cl)c1 (configuration not stated) | -15.8 | 36.7 | 40 | 24.1 | 7 |  |  |  |  |  | 
14 | O=C(/C=C/c1ccccc1)Oc1ccc(CC2NC(=S)NC2=O)cc1 (configuration not stated) | 33.8 | 52.7 | 10 | 77.9 | 2.5 |  |  |  |  |  | 
15 | O=C(Oc1ccc(CC2NC(=S)NC2=O)cc1)c1ccc(Cl)c([N+](=O)[O-])c1 (configuration not stated) | -3.7 | 54.4 | 50 | 44.2 | 2.6 |  |  |  |  |  | 
16 | COc1cc(C(=O)Oc2ccc(CC3NC(=S)NC3=O)cc2)cc(OC)c1OC (configuration not stated) | 42.3 | 22.1 | 10 | 19.9 | 59.7 |  |  |  |  |  | 
17 | COc1ccc(C(=O)Oc2ccc(CC3NC(=S)NC3=O)cc2)cc1 (configuration not stated) | 25.1 | 33.5 | 30 | 17.8 | 32.2 |  |  |  |  |  | 
18 | O=C(Oc1ccc(CC2NC(=S)NC2=O)cc1)c1ccccc1[N+](=O)[O-] (configuration not stated) | 3.7 | 63.6 | 40 | 7.6 | 10.6 |  |  |  |  |  | 

Row | Compound | inhibition of growth at 200 µg/mL [1] [%] | inhibition of growth at 200 µg/mL [2] [%] | inhibition at 200 µg/mL [3] [%] | inhibition of growth at 200 µg/mL [4] [%] | inhibition of growth at 200 µg/mL [5] [%] | inhibition at 1000 g/ha [6] [%] | inhibition at 1000 g/ha [7] [%] | inhibition at 1000 g/ha [8] [%] | inhibition at 1000 g/ha [9] [%] | inhibition at 1000 g/ha [10] [%] | inhibition at 1000 g/ha [11] [%]
19 | O=C(Oc1ccc(CC2NC(=S)NC2=O)cc1)c1ccc(Br)cc1 (configuration not stated) | 5.2 | 14.7 | 60 | 22 | -48 |  |  |  |  |  | 
20 | CC(=O)Oc1ccc(CC2NC(=S)NC2=O)cc1 (configuration not stated) | -3.6 | -14.5 | 10 | -6.7 | 20.9 |  |  |  |  |  | 
21 | Cc1cccc(C)c1N(Cn1cccn1)C(=O)CCl [METAZACHLOR] | 78.6 | 79 | 70 | 83 | 77.7 |  |  |  |  |  | 
22 | O=C(Cc1ccc(F)cc1)Oc1ccc(CC2NC(=S)NC2=O)cc1 (configuration not stated) | 50.2 | 70.1 | 20 | 77.3 | 86.6 |  |  |  |  |  | 
23 | O=C(COc1ccc(Cl)cc1Cl)Oc1ccc(CC2NC(=S)NC2=O)cc1 (configuration not stated) | 97.8 | 65.5 | 50 | 74.9 | 99.6 |  |  |  |  |  | 
24 | O=C(Oc1ccc(CC2NC(=S)NC2=O)cc1)c1cccc([N+](=O)[O-])c1 (configuration not stated) | 20.6 | 3.9 | 20 | -16.3 | 16.3 |  |  |  |  |  | 
25 | Cc1ccccc1C(=O)Oc1ccc(CC2NC(=S)NC2=O)cc1 (configuration not stated) | 5.8 | 53.2 | 60 | 33.5 | 20.7 |  |  |  |  |  | 
26 | O=C(Cc1cccc2ccccc12)Oc1ccc(CC2NC(=S)NC2=O)cc1 (configuration not stated) | 100 | 77.4 | 10 | 88 | 56.7 | 0 | 60 | 50 | 50 | 0 | 0
27 | COc1cccc(C(=O)Oc2ccc(CC3NC(=S)NC3=O)cc2)c1OC (configuration not stated) | -10.9 | 6.7 | 20 | 11.2 | 20.9 |  |  |  |  |  | 
28 | O=C(COc1ccc(Cl)cc1)Oc1ccc(CC2NC(=S)NC2=O)cc1 (configuration not stated) | 95.2 | 16.4 | 40 | 59.4 | 99.6 |  |  |  |  |  | 
29 | CC(C)(C)c1ccc(C(=O)Oc2ccc(CC3NC(=S)NC3=O)cc2)cc1 (configuration not stated) | 55.5 | 30.9 | 10 | 22.5 | 25.9 |  |  |  |  |  | 
30 | O=C(Oc1ccc(CC2NC(=S)NC2=O)cc1)c1ccccc1F (configuration not stated) | 48.4 | -19.4 | 30 | -30.2 | 57.9 |  |  |  |  |  | 
31 | COc1ccc(C(=O)Oc2ccc(CC3NC(=S)NC3=O)cc2)c(OC)c1 (configuration not stated) | -2.9 | 19.6 | 20 | -11.6 | 10.7 |  |  |  |  |  | 
32 | Cc1ccc(C(=O)Oc2ccc(CC3NC(=S)NC3=O)cc2)cc1 (configuration not stated) | 1.27 | 27.9 | 60 | 38.7 | 16.8 |  |  |  |  |  | 
33 | COc1ccc(C(=O)Oc2ccc(CC3NC(=S)NC3=O)cc2)cc1OC (configuration not stated) | 26.1 | 57.9 | 50 | 64.2 | 43.1 |  |  |  |  |  | 
34 | O=C(Oc1ccc(CC2NC(=S)NC2=O)cc1)c1cc([N+](=O)[O-])cc([N+](=O)[O-])c1 (configuration not stated) | 86.2 | 27.8 | 5 | 71 | 18.8 |  |  |  |  |  | 
35 | O=C(Oc1ccc(CC2NC(=S)NC2=O)cc1)c1cccs1 (configuration not stated) | -1.2 | 11.6 | 20 | -24.7 | 15.5 |  |  |  |  |  | 
